Measurements from ChEMBL document CHEMBL4017482, “4-Connected azabicyclo[5.3.0]decane Smac mimetics-Zn2+ chelators as dual action antitumoral agents” (Bioorg Med Chem Lett, 2017).
Active and inactive are the calls of the source. No cut-off for these calls is given here.

Assays:
[1] = system: MDA-MB-231; assay: Cytotoxicity against human smac mimetic-sensitive human MDA-MB-231 cells after 24 hrs by CellTiter-Glo assay; conditions: MDA-MB-231, 24 h
[2] = system: MDA-MB-231; assay: Induction of apoptosis in smac mimetic-sensitive human MDA-MB-231 cells assessed as increase in cleaved casapse-3 at 5 uM measured after 24 hrs by Western blot analysis; format: functional, cell-based
[3] = target: E3 ubiquitin-protein ligase XIAP (Homo sapiens) (UniProt P98170); assay: Induction of XIAP degradation in smac mimetic-sensitive human MDA-MB-231 cells at 5 uM measured after 24 hrs by Western blot analysis
Chain of E3 ubiquitin-protein ligase XIAP (Homo sapiens) (P98170 whole entry): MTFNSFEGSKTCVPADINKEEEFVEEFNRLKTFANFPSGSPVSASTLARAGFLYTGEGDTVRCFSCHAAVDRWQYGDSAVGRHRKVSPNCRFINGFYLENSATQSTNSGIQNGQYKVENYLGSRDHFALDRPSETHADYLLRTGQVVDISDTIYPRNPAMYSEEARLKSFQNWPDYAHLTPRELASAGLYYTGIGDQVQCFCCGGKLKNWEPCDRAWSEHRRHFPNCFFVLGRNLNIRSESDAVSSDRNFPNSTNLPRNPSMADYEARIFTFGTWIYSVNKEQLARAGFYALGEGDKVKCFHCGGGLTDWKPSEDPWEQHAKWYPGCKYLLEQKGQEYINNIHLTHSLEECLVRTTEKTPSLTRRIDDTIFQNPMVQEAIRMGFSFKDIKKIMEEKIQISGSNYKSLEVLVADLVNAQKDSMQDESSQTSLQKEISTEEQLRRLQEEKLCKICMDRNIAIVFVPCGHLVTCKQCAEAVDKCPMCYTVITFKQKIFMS

[4] = target: E3 ubiquitin-protein ligase XIAP (Homo sapiens) (UniProt P98170); assay: Induction of XIAP degradation in smac mimetic-resistant human MDA-MB-453 cells at 5 uM measured after 24 hrs by Western blot analysis
[5] = system: MDA-MB-231; assay: Induction of apoptosis in smac mimetic-sensitive human MDA-MB-231 cells assessed as increase in cleaved PARP level at 5 uM measured after 24 hrs by Western blot analysis; format: functional, cell-based
[6] = system: MDA-MB-453; assay: Cytotoxicity against human smac mimetic-sensitive human MDA-MB-453 cells after 24 hrs by CellTiter-Glo assay; conditions: MDA-MB-453, 24 h
[7] = system: MDA-MB-453; assay: Induction of apoptosis in smac mimetic-resistant human MDA-MB-453 cells assessed as increase in cleaved casapse-3 at 5 uM measured after 24 hrs by Western blot analysis; format: functional, cell-based
[8] = system: MDA-MB-453; assay: Induction of apoptosis in smac mimetic-resistant human MDA-MB-453 cells assessed as increase in cleaved PARP level at 5 uM measured after 24 hrs by Western blot analysis; format: functional, cell-based
[9] = Metal chelating activity of compound assessed as 1:1 stoichiometry for compound-Zn2+ complex at 50 uM measured after 15 mins by spectrofluorimetric method; format: functional
Method in brief: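 Compounds were titrated with Zn2+, and chelation was followed by fluorescence spectroscopy.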

| SMILES | IC50 [1] [µM] | Activity [2] | Activity [3] | Activity [4] | Activity [5] | IC50 [6] [µM] | Activity [7] | Activity [8] | Activity [9] |
| --- | --- | --- | --- | --- | --- | --- | --- | --- | --- |
| CC[C@H](NC)C(=O)N[C@@H]1C(=O)N2[C@@H](CC[C@@H]1CNC(=O)c1ccccc1)CC[C@H]2C(=O)NC(c1ccccc1)c1ccccc1 | 4.1 | Active | inactive | inactive | Active | > 25 | – | – | – |
| CC[C@H](NC)C(=O)N[C@@H]1C(=O)N2[C@@H](CC[C@@H]1CNC(=O)c1ccccc1)CC[C@H]2C(=O)N[C@H](C(=O)NCCN(Cc1ccccn1)Cc1ccccn1)c1ccccc1 | – | – | inactive | inactive | – | – | – | – | – |
| CC[C@H](NC)C(=O)N[C@@H]1C(=O)N2[C@@H](CC[C@@H]1CNC(=O)CCCCCCCCCCNC(=O)CN(Cc1ccccn1)Cc1ccccn1)CC[C@H]2C(=O)NC(c1ccccc1)c1ccccc1 | 0.97 | Active | Active | inactive | Active | > 25 | inactive | inactive | Active |
| CC[C@H](NC)C(=O)N[C@@H]1C(=O)N2[C@@H](CC[C@@H]1CNC(=O)CCNC(=O)CN(Cc1ccccn1)Cc1ccccn1)CC[C@H]2C(=O)NC(c1ccccc1)c1ccccc1 | > 25 | inactive | inactive | – | inactive | > 25 | inactive | inactive | Active |
| CC[C@H](NC)C(=O)N[C@@H]1C(=O)N2[C@@H](CC[C@@H]1CNC(=O)COCCOCCNC(=O)CN(Cc1ccccn1)Cc1ccccn1)CC[C@H]2C(=O)NC(c1ccccc1)c1ccccc1 | > 25 | inactive | inactive | Active | inactive | > 25 | inactive | inactive | Active |
| CC[C@H](NC)C(=O)N[C@@H]1C(=O)N2[C@@H](CC[C@@H]1CNC(=O)CN(Cc1ccccn1)Cc1ccccn1)CC[C@H]2C(=O)NC(c1ccccc1)c1ccccc1 | 6.5 | Active | inactive | – | Active | > 25 | inactive | inactive | Active |
